Assay results collected from several papers.
CDK4 with cyclin D1: Cyclin-dependent kinase 4, with cyclin D1 (CDK4, Homo sapiens, UniProt P11802)
CDK4 with cyclin D3: Cyclin-dependent kinase 4, with cyclin D3 (CDK4, Homo sapiens, UniProt P11802)

| Compound | target | effect on | mode | method | tested at | quantity | result |
| --- | --- | --- | --- | --- | --- | --- | --- |
| CCCCC(=O)Nc1ccc(-c2ccc3ncn(CCC)c(=O)c3c2)cn1 | CDK4 with cyclin D1 | binding |  | competition with immobilised ligand | 0.5 µM | remaining binding | 100% |
| C1=C/COCc2cc(ccc2OCCN2CCCC2)Nc2nccc(n2)-c2cccc(c2)COC/1 | CDK4 with cyclin D1 | binding |  |  | 0.1 µM | remaining binding | 48% |
| CNS(=O)(=O)c1ccc(Nc2ncc(C(F)(F)F)c(N3CCC[C@](C)(O)C3)n2)c(C)c1 | CDK4 with cyclin D1 | binding |  | competition with immobilised ligand | 1 µM | remaining binding | 46% |
| CC#CC(=O)N1CCC[C@H]1c1nc(-c2ccc(C(=O)Nc3ccccn3)cc2)c2c(N)nccn12 | CDK4 with cyclin D3 | enzyme activity | inhibitor |  | 1 µM | inhibition | 0% |
| COc1ccc2[nH]c3c4[nH]c5ccc(OC)cc5c4c4c(c3c2c1)C(=O)NC4=O | CDK4 with cyclin D1 | binding |  |  | 1 µM | remaining binding | 82% |
| C=CC(=O)N1CCC([C@@H]2CCNc3c(C(N)=O)c(-c4ccc(Oc5ccccc5)cc4)nn32)CC1 | CDK4 with cyclin D3 | enzyme activity | inhibitor |  | 1 µM | inhibition | 0% |
| C[C@]1(O)CCCN(c2nc(Nc3ccc(S(=O)(=O)N[C@H]4CC[C@H](CN5CCN(c6ccc(C7CCC(=O)NC7=O)cc6F)CC5)CC4)cc3Cl)ncc2C(F)(F)F)C1 (some centres unmarked) | CDK4 with cyclin D1 | binding |  | competition with immobilised ligand | 1 µM | remaining binding | 91% |
| CO[C@@H]1[C@H](N(C)C(=O)c2ccccc2)C[C@H]2O[C@]1(C)n1c3ccccc3c3c4c(c5c6ccccc6n2c5c31)C(=O)NC4 | CDK4 with cyclin D3 | enzyme activity | inhibitor |  | 1 µM | inhibition | 2% |
| CN1CCN(C(=O)c2ccc(NC(=O)Nc3ccc(N(C)c4ccnc(Nc5ccc(CS(C)(=O)=O)cc5)n4)cc3)cc2)CC1 | Cyclin-dependent kinase 4 (CDK4, Homo sapiens, UniProt P11802) | binding |  |  | 1 µM | remaining binding | 83% |
| C[C@]1(O)CCCN(c2nc(Nc3ccc(S(=O)(=O)N[C@H]4CC[C@H](CN5CCN(c6ccc(C7CCC(=O)NC7=O)cc6F)CC5)CC4)cc3F)ncc2C(F)(F)F)C1 (some centres unmarked) | CDK4 with cyclin D3 | binding |  | competition with immobilised ligand | 1 µM | remaining binding | 96% |
| CC(C)S(=O)(=O)c1ccc2nccc(Nc3ccc4sc(C5CCCC5)nc4c3)c2c1 | CDK4 with cyclin D3 | enzyme activity | inhibitor |  | 1 µM | activity vs control | 102% |
